A short description of test [1]: In vitro Cytotoxic concentration in mock-infected A3.01 cells - 100% toxicity. Format: functional, Homo sapiens. An outline of the steps: (§1)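 Toxicity was read on mock-infected A3.01, H9 or PBL cells handled alongside the infected ones (3 h mock infection, wash). Compounds were 3-fold serially diluted (AZT 5-fold). Incubation lasted 7 days, with medium and compound changed on day 4. Cytotoxicity was graded by eye from cell morphology and death. […] Single determination.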

Test [2] is described as follows: In vitro Cytotoxic concentration in mock-infected A3.01 cells. The class given is functional, Homo sapiens. The essentials: as §1
Test [3] in a line: Selectivity index is defined as CC25(A3.01 cells) / IC50(A3.01 cells). The class given is functional. An outline of the steps:
(§2)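 Selectivity index = CC25/IC50 within each line (A3.01, H9 or PBL). CC25 came from visual grading of mock-infected cells after 7 days. IC50 came from reverse transcriptase activity in infected-cell supernatants after 7 days, with medium and compound changed on day 4.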

The subject of test [4] is MT2. In words: In vitro Cytotoxic concentration which destroyed HIV-1 LAV infected MT-2 cells completely. The class given is functional, Homo sapiens. The essentials: (§3)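 MT-2 cells were mock-infected for 3 h at 37 °C in 5% CO2, then washed. Compound was added as serial dilutions (3-fold; AZT 5-fold) and incubated 4 days. Cytotoxicity was counted by trypan blue dye exclusion on a hemocytometer. […] Single determination.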

Test [5] in a line: Selectivity index is defined as CC25(PBLcells) / […]. The class given is functional. The essentials:
as §2

Test [6] deals with MT2. The test can be described thus: In vitro Cytotoxic concentration which reduced H 112-2(pre-AZT) infected MT-2 cells by 50 percent. Format: functional, cell-based. The settings on record: Homo sapiens. The essentials:
(§4)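 MT-2 cells were infected for 3 h at 37 °C in 5% CO2 with HIV-1 LAV or with clinical isolates G762-3, H112-2 (pre-AZT) or G691-2, G910-6p2 (post-AZT), then washed. Serial compound dilutions (3-fold; AZT 5-fold) followed, with 4-day incubation. Virus was measured as p24 core antigen by kit. IC50 = 50% reduction versus control cultures. Single determination.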

The subject of test [7] is MT2. The test can be described thus: In vitro Cytotoxic concentration which reduced HIV-1 LAV infected MT-2 cells by 25 percent. Format: functional, Homo sapiens. The essentials: as §3
Test [8] is described as follows: Selectivity index is defined as CC25(H9 cells) / […]. The class given is functional. The essentials: as §2
A short description of test [9]: In vitro Cytotoxic concentration which reduced HIV-1 LAV infected peripheral blood lymphocytes by 50 percent. The class given is functional. The essentials: (§5)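 Cells (A3.01, H9 or PBL) infected with HIV-1 LAV for 3 h at 37 °C in 5% CO2, then washed free of unadsorbed virus. Test compounds were serially diluted 3-fold and AZT 5-fold. Cultures ran 7 days, with medium and compound renewed on day 4. Reverse transcriptase activity in supernatants gave virus levels. IC50 = concentration cutting virus by 50% versus control cultures. Single determination.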

Test [10] deals with MT2. In words: In vitro Cytotoxic concentration which reduced G 762-3(pre-AZT) infected MT-2 cells by 50 percent. Format: functional, cell-based. The settings on record: Homo sapiens. An outline of the steps:
as §4

The nature of test [11]: Selectivity index is defined as CC25(MT2 cells) / […]. The class given is functional. An outline of the steps: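 Selectivity index = CC25/IC50 in MT-2 cells. CC25 came from trypan blue exclusion on mock-infected cells after 4 days. IC50 came from the 50% reduction in p24 antigen in HIV-1 LAV-infected cultures after 4 days.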
Test [12] concerns H9. The test can be described thus: In vitro Cytotoxic concentration which reduced HIV-1 LAV infected H9 cells by 50 percent. The class given is functional, cell-based. The settings on record: Homo sapiens. The essentials:
as §5

The subject of test [13] is MT2. The test can be described thus: In vitro Cytotoxic concentration which reduced G 691-2(post-AZT) infected MT-2 cells by 50 percent. The settings on record: Homo sapiens. The class given is functional, cell-based. An outline of the steps:
as §4

The test system of test [14] is MT2. The test can be described thus: In vitro Cytotoxic concentration which reduced HIV-1 LAV infected MT-2 cells by 50 percent. Format: functional, cell-based. Conditions: Homo sapiens. An outline of the steps:
as §4

Test [15] can be described thus: In vitro Cytotoxic concentration which reduced HIV-1 LAV infected peripheral blood lymphocytes (PBL) by 25 percent. The class given is functional. The essentials:
as §1

Test [16] concerns MT2. In words: In vitro Cytotoxic concentration which reduced G 910-6p2 (post-AZT) infected MT-2 cells by 50 percent. The class given is functional, cell-based. Conditions: Homo sapiens. An outline of the steps: as §4
The subject of test [17] is MT2. The test can be described thus: (§6) In vitro Cytotoxic concentration which destroyed HIV-1 LAV infected peripheral blood lymphocytes (PBL) completely. Format: functional, Homo sapiens. An outline of the steps: as §1
For test [18], the system named is H9. In words: In vitro Cytotoxic concentration which destroyed HIV-1 LAV infected H9 cells completely. Format: functional, Homo sapiens. An outline of the steps: as §1
In test [19] the test system is H9. In words: In vitro Cytotoxic concentration which reduced HIV-1 LAV infected H9 cells by 25 percent. The class given is functional, Homo sapiens. The essentials:
as §1

The nature of test [20]: In vitro cytotoxic concentration for mock-infected CD4+ T cells at which 25% cells were destroyed. The class given is functional, T-cell. An outline of the steps: as §1
The nature of test [21]: Selectivity index is defined as CC25(A3.01 cells) / IC50(A3.01 cells); selectivity Index = CC25/IC50. The class given is functional. An outline of the steps:
as §2

Test [22] can be described thus: In vitro cytotoxic concentration for mock-infected cells at which complete destruction of cells was observed. The class given is functional. The essentials:
as §1

A short description of test [23]: as §6. Format: functional. The essentials:
as §1

Experimental findings from ChEMBL document CHEMBL1125438, “Synthesis and anti-HIV activity of 4'-azido- and 4'-methoxynucleosides” (J Med Chem, 1992) are described below.

What is called pIC50 is the negative decadic logarithm of the IC50, by convention in mol/L. High values mean a small IC50, low ones a large IC50.

pIC50: −log10 of the molar value. “And” between values parts separate entries of the source, which are not always exact repeats. Identical values can stand only once.

Turning to `[N-]=[N+]=N[C@]1(CO)O[C@@H](n2ccc(N)nc2=O)C[C@@H]1O`, in test [1], the CC100 turned out to be 1.9 µM. The compound further returned a CC25 in test [2] of 0.21 µM. Besides, in [3], the Selectivity index is 53.
Compound `Cc1cn([C@H]2CC[C@@](CO)(N=[N+]=[N-])O2)c(=O)[nH]c1=O` had a CC100 in test [1] of 33.3 µM. The CC25 in [2] was 11.1 µM.
For `Cc1cn([C@H]2CC[C@](CO)(N=[N+]=[N-])O2)c(=O)[nH]c1=O` the same measures were 200 µM and 22 µM.
For `[N-]=[N+]=N[C@]1(CO)O[C@@H](n2ccc(=O)[nH]c2=O)[C@H](O)[C@@H]1O`, in test [1], the CC100 is >200 µM. Besides, in [2], the CC25 is >200 µM. In test [3], the Selectivity index is >2.74.
In the case of `Cc1cn([C@H]2C[C@H](O)[C@](CO)(N=[N+]=[N-])O2)c(=O)[nH]c1=O`, the CC100 with MT2 [4] was >500 µM; in test [1], 200 µM and >200 µM; with MT2 [17], >200 µM; in the test with H9 [18], 667 µM. Moreover, the Selectivity index in [5] is 125; in test [8], 625; in [3], 800; in test [11], 140. Moreover, the pIC50 in the test with MT2 [6] is 6.40; in [9] it was 7.70; in the test on MT2 [10], 6.37; with H9 [12] it was 6.40; in the test with MT2 [13] it was 6.47; with MT2 [14], 6.40. In the test with MT2 [16], this compound gave a pIC50 of 6.28. The CC25 with MT2 [7] was 56 µM; in [15], 2.5 µM; in the test on H9 [19], 25 µM.
In [1], `Cc1cn(C2C=CC(CO)(N=[N+]=[N-])O2)c(=O)[nH]c1=O` (configuration not stated) came in with a CC100 of 7.4 µM. Further, the CC25 in test [2] is 2.5 µM.
As to `[N-]=[N+]=N[C@]1(CO)O[C@@H](N2C=NC3C(=O)N=C(N)N=C32)C[C@@H]1O` (some centres not stated), in test [1], the CC100 was determined as 1.9 µM. Besides, the CC25 in test [2] amounted to 0.21 µM. Besides, the Selectivity index in test [3] is listed as 70.
In [1], `[N-]=[N+]=N[C@]1(CO)O[C@@H](N2C=NC3C(=O)N=CN=C32)C[C@@H]1O` (some centres not stated) displayed a CC100 of 200 µM. Besides, the CC25 in [2] is <22 µM. Also, the Selectivity index in [3] is <34.
Consider `CO[C@H]1C[C@H](n2cc(C)c(=O)[nH]c2=O)O[C@@]1(CO)N=[N+]=[N-]`, for which the CC100 in test [1] is >200 µM. Moreover, the CC25 in test [2] is >200 µM. For the same compound, in [3], the Selectivity index was >9.8.
With `CO[C@]1(CO)O[C@@H](n2cc(C)c(=O)[nH]c2=O)C[C@@H]1O`, in [1], the CC100 is >200 µM. In addition, the CC25 in test [2] was >200 µM. Further, the Selectivity index in test [3] was >23.6.
Compound `CO[C@]1(CO)O[C@@H](n2cnc3c(O)nc(N)nc32)C[C@@H]1O` displayed a CC25 in [20] of 22 µM. Besides, the Selectivity index in [21] came out at 220. This compound registered a CC100 in test [22] of 67 µM.
With `CO[C@]1(CO)O[C@@H](n2cnc3c(N)ncnc32)C[C@@H]1O`, the CC100 in test [1] is >1000 µM. In addition, in test [2], the CC25 was determined as 1000 µM. In [3], the Selectivity index is listed as 64.5.
For `[N-]=[N+]=N[C@]1(CO)O[C@@H](n2cc(Cl)c(=O)[nH]c2=O)C[C@@H]1O`, in [1], the CC100 was >1000 µM. This compound also returned a CC25 in test [2] of 1000 µM. The Selectivity index in test [3] stood at 17900.
For `[N-]=[N+]=N[C@]1(CO)O[C@@H](n2cnc3c(N)ncnc32)C[C@@H]1O` the same measures were >50 µM, 50 µM and 385.
For `[N-]=[N+]=N[C@]1(CO)O[C@@H](n2ccc(=O)[nH]c2=O)C[C@@H]1O` the same measures were >200 µM, 200 µM and 250.
For `COC1(CO)OC(n2cc(C)c(=O)[nH]c2=O)CC1F` (configuration not stated) the same measures were >400 µM, 400 µM and 125.
In test [1], `[N-]=[N+]=N[C@]1(CO)O[C@@H](n2ccc(N)nc2=O)[C@H](O)[C@@H]1O` [4'-AZIDOCYTIDINE] came in with a CC100 of 74.1 µM. The compound also displayed a CC25 in [2] of 8.2 µM.
Regarding `Cc1cn([C@H]2C[C@H](N=[N+]=[N-])[C@@H](CO)O2)c(=O)[nH]c1=O` [ZIDOVUDINE], the CC100 is >500 µM with MT2 [4], 3300 µM in [1], >500 µM in test [23] and 1200 µM in the test with H9 [18]. In addition, the negative-log IC50 (pIC50) in the test on MT2 [6] was 6.70; in test [9], 7.10; with MT2 [10] it was 6.66; with H9 [12], 7.52; in the test with MT2 [13] it was 5.00; in the test with MT2 [14], 6.80. In the test on MT2 [16], this compound showed a pIC50 of 4.51. Also, the CC25 in test [2] amounted to 825 µM; with MT2 [7], 56 µM; in test [15], 4 µM; in the test on H9 [19], 44 µM.
